Measurements published in ChEMBL document CHEMBL4359895, “Discovery and biological evaluation of darolutamide derivatives as inhibitors and down-regulators of wild-type AR and the mutants” (Eur J Med Chem, 2019).
The source made the active and inactive calls. No cut-off for these calls is given here.

Columns and labels:
CWR22R [1] = test: Inhibition of AR splice variant 7 mutant gene expression in human 22Rv1 cells at 10 to 30 uM incubated for 24 hrs by qRT-PCR analysis; assay type: functional, cell-based
In short: (§1)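 LNCaP, VCaP and 22Rv1 cells treated with DMSO or compounds for 24 h. AR-full and AR-V7 mRNA measured by qRT-PCR and normalised to GAPDH. Mean ± SD, n = 3, compared with DMSO by two-tailed t test.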

VCaP [2] = test: Inhibition of AR mRNA level in human VCaP cells at 10 to 30 uM incubated for 24 hrs by qRT-PCR analysis; assay type: functional, cell-based; in short: as §1
LNCaP [3] = test: Inhibition of AR mRNA level in human LNCAP cells at 5 to 20 uM incubated for 24 hrs by qRT-PCR analysis; assay type: functional, cell-based; in short: as §1
CWR22R [4] = test: Inhibition of AR mRNA level in human 22Rv1 cells at 10 to 30 uM incubated for 24 hrs by qRT-PCR analysis; assay type: functional, cell-based; in short: as §1
CWR22R [5] = test: Inhibition of AR splice variant 7 mutant expression in human 22Rv1 cells at 10 to 30 uM incubated for 24 hrs by Western blot analysis analysis; assay type: functional, cell-based
In short: (§2)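 LNCaP, VCaP and 22Rv1 cells grown in medium with 10% (v/v) FBS. Treated with compounds or DMSO for 24 h. AR-full and AR splice-variant protein then assessed by western blot.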

LNCaP [6] = test: Inhibition of AR protein expression in human LNCAP cells at 5 to 30 uM incubated for 24 hrs by Western blot analysis; assay type: functional, cell-based; in short: as §2
VCaP [7] = test: Antitumor activity against castration-resistant human VCaP cells xenografted in BALB/c mouse assessed as tumor growth inhibition at 30 mg/kg, po administered for 40 days; assay type: functional; settings: 960 h, read-out: TGI
In short: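 Castration-resistant VCaP xenografts grown in male BALB/c nude mice. Animals dosed once daily for 40 days alongside a vehicle group. Tumor volume tracked over time, with tumor weights taken at end. Reported as tumor growth inhibition, mean ± SEM, N = 8-9 per group.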

[8] = Toxicity in BALB/c mouse xenografted with castration-resistant human VCaP cells assessed as weight loss at 30 to 60 mg/kg, po administered for 40 days; assay type: organism-based; settings: in vivo, 960 h
In short: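 Castration-resistant VCaP xenografts in male BALB/c nude mice. Animals treated once daily for 40 days, with a vehicle group included.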

LNCaP [9] = test: Induction of androgen receptor splice variant 7 mutant degradation in human LNCAP cells at 30 uM incubated upto 26 hrs in presence of bortezomib by Western blot analysis; assay type: functional, cell-based
CWR22R [10] = test: Inhibition of AR protein expression in human 22Rv1 cells at 10 to 40 uM incubated for 24 hrs by Western blot analysis; assay type: functional, cell-based; in short: as §2
CWR22R [11] = test: Inhibition of AR splice variant 7 mutant expression in human 22Rv1 cells at 10 to 40 uM incubated for 24 hrs by Western blot analysis analysis; assay type: functional, cell-based; in short: as §2

SMILES | inhibition (CWR22R [1]) | inhibition (VCaP [2]) | inhibition (LNCaP [3]) | inhibition (CWR22R [4]) | inhibition (CWR22R [5]) | inhibition (LNCaP [6]) | inhibition in vivo at 30 mg/kg (VCaP [7]) [%] | Activity [8] | Activity (LNCaP [9]) | inhibition (CWR22R [10]) | inhibition (CWR22R [11])
C[C@@H](Cn1ccc(-c2ccc(C#N)c(Cl)c2)n1)Nc1cccc2ncccc12 | Active | Active | Active | Active | Active |  |  |  |  |  | 
C[C@@H](Cn1ccc(-c2ccc(C#N)c(Cl)c2)n1)Nc1ncnc2nc[nH]c12 |  |  |  |  |  | Active | 64.7 | Non-Toxic | inactive | Active | Active
